Experimental findings from PubChem BioAssay are described below.

SMILES strings stand for the structures. Activity calls are given as the source filed them.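 Rule for the calls, unless noted: active = viability loss from added drug above about 55%, and viability with drug at most 40%, in both replicates (limit read from the data, passing the limit was not always enough); inconclusive = both conditions met in only one replicate; inactive = neither replicate meets both conditions.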

The nature of test [1]: HUVEC growth inhibition – cell-based, human, primary screen (AID 575;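 active = viability at or below 30% in both replicate assays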;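 note: 100% = median of untreated cell wells with 0.1% DMSO on each plate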). The following applies: HUVEC proliferation, CellTiter-Glo luminescence, 72 h; at 10 µM; stronger effect = lower value. Put shortly: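 Assay system: primary human umbilical vein endothelial cells / Buffer or medium: endothelial basal medium with 2% FBS plus growth supplements / Compound dosing: one dose, 10 µM final, 0.1% DMSO / Timing: 72 h treatment at 37 °C / Signal: CTG luminescence / Benchmarks: 32 DMSO-only cell-control wells (high), 32 MePR drug-control wells (low) per plate / Plate: collagen-coated 384-well format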

Test [2] is described as follows: H69AR cell proliferation blockers – human, duplicate replicates, primary screen (AID 580;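 active = viability at or under a set limit in both replicates, limit being median viability minus 3 SD, cut at about 48% in these data, passing the limit was not always enough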;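 note: 100% = mean luminescence of untreated wells and 0% = no signal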). As to conditions: H69AR lung tumor cells viability, ATP luminescence, 72 h; at 10 µM; stronger effect = lower value.
The nature of test [3]: MRP1 drug-resistance reversers in H69AR cells – cell-based, doxorubicin co-treatment, pilot screen (AID 601). The following applies: CellTiter-Glo, 72 h, at 10 µM; for differential viability (reversal): stronger effect = higher value.
Test [4] in a line: yeast transport mutant growth inhibition pilot in 384-well plates, post-Golgi transport modulator project (AID 636; in the data active = inhibition above about 31%). The following applies: absorbance 615 nm, about 18 h, stronger effect = higher value.
Test [5] in a line: growth suppression of yeast trafficking mutant, preliminary HTS, modulators of trafficking downstream of Golgi apparatus project, 1536-format plate, OD 615 nm (AID 637; in the data active = inhibition above about 30%). As to conditions: yeast transport mutant growth, absorbance 615 nm, 18 h; stronger effect = higher value.
[6] abbreviates: H69AR cells + 2 uM doxorubicin, measured here: viability with 2 uM doxorubicin, stronger effect = lower value.
Where [7] appears, read: H69AR cells, compound alone cytotoxicity.

Usually viability stands for a read-out of living cells in per cent, often relative to untreated cells. As usually defined, the inhibition is the relative decrease from the control value, in per cent. For the compound `COC(=O)c1ccc(C2CC(=O)Nc3cc(OC)c(OC)c(OC)c32)cc1` (stereo not drawn), the viability is 83.6% (inactive) in test [1], 89.4% (inactive) in test [2], 77.8% in test [3] (setting [6]) and 89.4% in test [3] (setting [7]). The differential viability (reversal) in test [3] (H69AR cells + 2 uM doxorubicin) is 11.6% (inactive). The inhibition was -3.47% (inactive) in test [4] and 0.63% (inactive) in test [5].

Regarding `CC(=O)c1c(C)[nH]c(C(=O)NC2=NCCS2)c1C`, the viability was 80.9% (inactive) in test [1], 99.8% (inactive) in test [2], 76.5% in test [3] (setting [6]) and 99.8% in test [3] (setting [7]). The differential viability (reversal) in test [3] (H69AR cells + 2 uM doxorubicin) was 23.3% (inactive). Further, the values for the inhibition in test [4] and in test [5] were -3.51% (inactive) and -5.4% (inactive), respectively.

As to `O=C(CCn1c(=O)c2sccc2n(CC(=O)NCc2ccco2)c1=O)NCc1ccccc1`, the viability in test [1] is 93.6% (inactive); in test [2], 96.9% (inactive); in test [3] (setting [6]), 92.5%; in test [3] (setting [7]), 96.9%. Also, in test [3] (H69AR cells + 2 uM doxorubicin), the differential viability (reversal) was 4.46% (inactive). Besides, the inhibition in test [4] is -0.65% (inactive); in test [5], -1.59% (inactive).

Consider `Cn1c(Cc2csc(N)n2)nnc1SCC(=O)NC1CCCCC1`, for which the viability in test [1] was 112% (inactive); in test [2] it was 96.8% (inactive); in test [3] (setting [6]), 103%; in test [3] (setting [7]), 96.8%. The differential viability (reversal) in test [3] (H69AR cells + 2 uM doxorubicin) is -5.84% (inactive). The inhibition is 0.92% (inactive) in test [4] and -0.63% (inactive) in test [5].

For the compound `CCCC(C)C1C(C#N)=C(N)Oc2cc(C)oc(=O)c21` (stereo not drawn), the viability in test [1] was 98.4% (inactive); in test [2], 85.7% (inactive); in test [3] (setting [6]) it was 92.6%; in test [3] (setting [7]), 85.7%. The differential viability (reversal) in test [3] (H69AR cells + 2 uM doxorubicin) was -6.91% (inactive). For the same compound, the inhibition in test [4] was -2.5% (inactive); in test [5] it was 4.76% (inactive).

On to `CCNc1oc(COc2ccccc2F)nc1C#N`, for which the viability in test [1] is 89.8% (inactive); in test [2], 100% (inactive); in test [3] (setting [6]), 77.4%; in test [3] (setting [7]), 100%. The differential viability (reversal) in test [3] (H69AR cells + 2 uM doxorubicin) was 22.9% (inactive). The results for the inhibition in test [4] and in test [5] were -2.6% (inactive) and 1.43% (inactive), respectively.

In the case of `C=CCn1c(=S)[nH]c2nc3c(cc2c1=O)COC(C)(C)C3`, the viability is 90% (inactive) in test [1], 77.8% (inactive) in test [2], 72% in test [3] (setting [6]) and 77.8% in test [3] (setting [7]). In addition, in test [3] (H69AR cells + 2 uM doxorubicin), the differential viability (reversal) is 5.84% (inactive). Besides, the figures for the inhibition in test [4] and in test [5] were -5.06% (inactive) and 2.86% (inactive), respectively.

Regarding `COc1ccccc1C1(CC(=O)N2CCOCC2)CCOC(C(C)C)C1` (stereo not drawn), the viability in test [1] is 72.7% (inactive); in test [2], 88.8% (inactive); in test [3] (setting [6]) it was 91%; in test [3] (setting [7]) it was 88.8%. Also, the differential viability (reversal) in test [3] (H69AR cells + 2 uM doxorubicin) is -2.17% (inactive). In addition, the inhibition in test [4] is -5.47% (inactive); in test [5], -6.03% (inactive).

`COc1ccc(Cn2nnnc2C(c2ccncc2)N2CCOCC2)cc1` (stereo not drawn): the viability in test [1] was 90.4% (inactive); in test [2] it was 94.7% (inactive); in test [3] (setting [6]), 91.4%; in test [3] (setting [7]) it was 94.7%. Besides, in test [3] (H69AR cells + 2 uM doxorubicin), the differential viability (reversal) is 3.26% (inactive). The inhibition is 0.78% (inactive) in test [4] and 0.95% (inactive) in test [5].

Take `COc1ccc2c(c1)C(=O)N(c1ccccc1OC)C(=O)C2`: the viability is 74.9% (inactive) in test [1], 92.8% (inactive) in test [2], 101% in test [3] (setting [6]) and 92.8% in test [3] (setting [7]). Further, in test [3] (H69AR cells + 2 uM doxorubicin), the differential viability (reversal) is -8.61% (inactive). The inhibition in test [4] is -3.87% (inactive); in test [5] it was 0.32% (inactive).

Turning to `Cc1ccc(CCSCC(=O)O)cn1`, the viability in test [1] was 109% (inactive); in test [2], 101% (inactive); in test [3] (setting [6]) it was 98.3%; in test [3] (setting [7]), 101%. The differential viability (reversal) in test [3] (H69AR cells + 2 uM doxorubicin) was 2.9% (inactive). The inhibition in test [4] is -2.4% (inactive); in test [5], 0.16% (inactive).

In the case of `CN(C)/C=c1\sc2c(C#N)cc(C(=O)c3ccc(Br)cc3)n2c1=O`, the viability in test [1] is 70% (inactive); in test [2], 76.6% (inactive); in test [3] (setting [6]), 68%; in test [3] (setting [7]), 76.6%. In addition, the differential viability (reversal) in test [3] (H69AR cells + 2 uM doxorubicin) was 8.66% (inactive). The inhibition is -4.29% (inactive) in test [4] and -1.59% (inactive) in test [5].

Take `CC(C)c1ccc(NC(=O)C2CC(=O)N(C(C)C)C2)cc1` (stereo not drawn): the viability was 89.2% (inactive) in test [1], 90.8% (inactive) in test [2], 87.3% in test [3] (setting [6]) and 90.8% in test [3] (setting [7]). In test [3] (H69AR cells + 2 uM doxorubicin), the differential viability (reversal) is 3.6% (inactive). Moreover, the inhibition in test [4] was -2.34% (inactive); in test [5] it was -2.86% (inactive).

As for `Cc1ccc(-c2nnn(CC(=O)N(CC(=O)NCC3CCCO3)c3ccccc3)n2)o1` (stereo not drawn), the viability in test [1] is 88.7% (inactive); in test [2], 90.9% (inactive); in test [3] (setting [6]), 88.4%; in test [3] (setting [7]), 90.9%. Besides, the differential viability (reversal) in test [3] (H69AR cells + 2 uM doxorubicin) is 2.55% (inactive). Besides, the inhibition in test [4] is -5.97% (inactive); in test [5], -1.11% (inactive).

Turning to `Cc1cccc(-n2ncc(C#N)c2N)c1`, the viability in test [1] is 109% (inactive); in test [2], 104% (inactive); in test [3] (setting [6]), 100%; in test [3] (setting [7]) it was 104%. In addition, in test [3] (H69AR cells + 2 uM doxorubicin), the differential viability (reversal) is 3.67% (inactive). Further, the inhibition in test [4] is -2.76% (inactive); in test [5], -1.11% (inactive).

On to `Clc1ccccc1-c1nnc2sc(-c3ccccn3)nn12`, for which the viability was 93.8% (inactive) in test [1], 86.3% (inactive) in test [2], 77.8% in test [3] (setting [6]) and 86.3% in test [3] (setting [7]). Further, the differential viability (reversal) in test [3] (H69AR cells + 2 uM doxorubicin) is 8.48% (inactive). The inhibition in test [4] was -1.97% (inactive); in test [5], 4.6% (inactive).

For `c1ccc(CC2CCN(Cc3nc(-c4ccccc4)no3)CC2)cc1`, the viability in test [1] is 65.1% (inactive); in test [2], 87.9% (inactive); in test [3] (setting [6]), 92.2%; in test [3] (setting [7]), 87.9%. For the same compound, the differential viability (reversal) in test [3] (H69AR cells + 2 uM doxorubicin) is -4.31% (inactive). Also, the inhibition in test [4] is -5.13% (inactive); in test [5], 0.95% (inactive).

Turning to `CCCC(CCC)n1[nH]c(=O)c2c(C)cc(C)nc21`, the viability in test [1] is 108% (inactive); in test [2] it was 104% (inactive); in test [3] (setting [6]), 103%; in test [3] (setting [7]), 104%. For the same compound, the differential viability (reversal) in test [3] (H69AR cells + 2 uM doxorubicin) was 1.53% (inactive). In addition, the inhibition in test [4] is 0.26% (inactive); in test [5] it was -3.17% (inactive).

Consider `O=C(CC1CCCCC1)NCc1ccccn1`, for which the viability was 92.2% (inactive) in test [1], 95.8% (inactive) in test [2], 82.9% in test [3] (setting [6]) and 95.8% in test [3] (setting [7]). In addition, the differential viability (reversal) in test [3] (H69AR cells + 2 uM doxorubicin) was 12.9% (inactive). Moreover, the inhibition in test [4] was -3.42% (inactive); in test [5], -6.67% (inactive).
